Results taken from PubChem BioAssay.
Records with an inconclusive call do not appear. Calls of active or inactive are those of the source.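 How the source made its calls, unless noted: active means inhibition over a set limit, the all-compound mean plus 3 SD, in both replicate runs; inconclusive means over that limit in just one replicate run; inactive means at or under that limit in both runs.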

Key:
[1] = S. cerevisiae growth inhibition in permissive medium (OD615), pilot counter-assay for S. cerevisiae lifespan shortening project, permissive growth control (AID 705;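 active means growth inhibition above 25% in both replicates, a cutoff set 3 SD above the mean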); settings: OD615, 24 h, at 10 µM, active compounds read high
In short: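 Timing: 24 h exposure, 30 °C / Material: Saccharomyces cerevisiae strain carrying genetically modified DeaD replicative-lifespan system / Signal: OD at 615 nm / Compound: 10 µM single dose, 0.25% DMSO / Medium: SC raffinose/galactose permissive medium / Evaluation: reduction in yeast growth (OD615)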

[2] = S. cerevisiae growth inhibition in restrictive medium, OD615, pilot screen, restrictive growth control, yeast lifespan reduction project (AID 706;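 active means growth inhibition above a set limit, 3 SD over mean compound inhibition, in both replicates, cut at about 43% in these data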;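 further: modified DeaD lifespan yeast strain shifted to restrictive glucose medium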); settings: OD615, 48 h, at 10 µM, active compounds read high
In short: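 System: Engineered S. cerevisiae DeaD strain | Detection: OD615 | Buffer or medium: CSMM-D glucose medium | Doses: 10 µM compound, 0.25% DMSO | Timing: 4 h pre-growth plus 48 h compound exposure, 30 °C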

[3] = doxorubicin toxicity protection in MRP-1 cells – H69AR cells, CellTiter-Glo, duplicate, MRP-1 activator project, pilot screen (AID 807;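 active means viability increase at or above a cutoff of the median across tested compounds plus 3 SD, cut at about 8.5% in these data, passing the limit was not always enough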;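 further: compound pretreatment 18-22 h then 72 h combined with doxorubicin; 0% = doxorubicin alone and 100% = vehicle without doxorubicin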); settings: H69AR viability with doxorubicin, CellTiter-Glo luminescence; at 10 µM; active compounds read high
[4] = viability of HCT116 without oncogenic beta-catenin – human colon tumor cells, pilot screen (AID 823;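 active means cell viability at or below a set limit in both duplicate runs, the limit being the all-compound median minus 4 SD, cut at about 23% in these data, passing the limit was not always enough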;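 further: 0% = wells killed by 20 µM Hyamine and 100% = untreated DMSO cell wells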); settings: HCT116 beta-catenin knockout viability, CellTiter-Glo, 60 h; at 10 µM; active compounds read low
[5] = viability of PTEN-null HCT116 cells – cell-based, HCT116 clonal line, CellTiter-Glo, pilot screen (AID 824;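 active means viability at or below 27.92% in each of two runs, the all-compound median minus 4 SD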;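 further: 0% = 20 µM Hyamine control and 100% = vehicle cell control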); settings: HCT116 PTEN-deleted viability, 60 h, at 10 µM, active compounds read low
[6] = RAM pathway blockade in budding yeast – dse1pr::URA3 reporter, 5-FOA selection, pilot screen (AID 869);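 further: 0% = DMSO wells with no growth and 100% = 10 µM 1-NA-PP1 with full growth; RAM network block rescues cells from 5-FOA so hits raise OD615 growth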; settings: S. cerevisiae dse1pr::URA3 5-FOA growth, OD615, 2 d; at 10 µM; active compounds read high; strain carries analog-sensitive mutant Cbk1 kinase
[7] = RAM signaling pathway blockade in yeast – S. cerevisiae, Pdr1DBD-CYC8 efflux-inhibited sensitized strain, primary screen (AID 1298;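 active means RAM network inhibition above 8.4% in each of two replicates, 3 SD over the compound average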;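 further: 0% = DMSO untreated cells without growth and 100% = 10 µM 1-NA-PP1 full growth; higher means more yeast growth rescued from 5-FOA killing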); settings: S. cerevisiae cbk1-as DSE1-URA3 strain, 5-FOA growth OD615, 2 d; at 50 µM; active compounds read high

O=C(NCCOC(=O)c1ccc(S(=O)(=O)N2CCOCC2)cc1)c1cccnc1
inactive: growth inhibition [1] -19.9% | growth inhibition [2] -9.85% | viability increase [3] -0.91% | viability [4] 89.8% | viability [5] 91.7% | inhibition [6] 2.44% | RAM network inhibition [7] 2.11%

COc1ccc(C)cc1S(=O)(=O)N1CCN(S(=O)(=O)c2cc(C)ccc2OC)C(C)C1 (configuration not stated)
inactive: growth inhibition [1] -8.75% | growth inhibition [2] -8.42% | viability increase [3] -3.35% | viability [4] 88.7% | viability [5] 85.6% | inhibition [6] 2.99% | RAM network inhibition [7] 2.61%

CCOC(=O)CSc1nc(N)nc(C)c1Br
inactive: growth inhibition [1] -0.46% | growth inhibition [2] -3.4% | viability increase [3] -2.62% | viability [4] 103% | viability [5] 104% | inhibition [6] 0.49% | RAM network inhibition [7] 0.51%

c1ccc(CNc2nc3ccccc3n3cnnc23)nc1
inactive: growth inhibition [1] -13.7% | growth inhibition [2] -8.93% | viability increase [3] -1.36% | viability [4] 105% | viability [5] 88.5% | inhibition [6] -0.44% | RAM network inhibition [7] 3.37%

CC(C)(Oc1ccc(Cl)cc1)C(=O)NCc1ccco1
inactive: growth inhibition [1] -1.12% | growth inhibition [2] -0.2% | viability increase [3] -4.22% | viability [4] 87.2% | viability [5] 80% | inhibition [6] 1.18% | RAM network inhibition [7] 5.92%

CCOC(=O)c1nn(-c2ccccc2)c(=O)c2c(N)scc12
inactive: growth inhibition [1] -4.99% | growth inhibition [2] -1.54% | viability increase [3] -3.93% | viability [4] 102% | viability [5] 107% | inhibition [6] 2.98% | RAM network inhibition [7] 4.03%

COc1ccc(-c2cc(C(=O)O)c3ccccc3n2)c(OC)c1
inactive: growth inhibition [1] -10.4% | growth inhibition [2] 0.26% | viability increase [3] -2.6% | viability [4] 82.2% | viability [5] 89.3% | inhibition [6] 1.47% | RAM network inhibition [7] 5.56%

Cc1nn(-c2ccccc2)c2c1C(c1ccncc1)C(C#N)=C(N)O2 (configuration not stated)
inactive: growth inhibition [1] -12.9% | growth inhibition [2] -0.78% | viability increase [3] -0.07% | viability [4] 92.8% | viability [5] 89.6% | inhibition [6] 0.975% | RAM network inhibition [7] 4.36%

CCOc1ccc(-n2c(Cc3cc(=O)[nH]c(=O)[nH]3)nnc2SCC(=O)NC2CCCC2)cc1
inactive: growth inhibition [1] -1.49% | growth inhibition [2] 4.62% | viability increase [3] -0.16% | viability [4] 101% | viability [5] 100% | inhibition [6] -1.29% | RAM network inhibition [7] -0.37%

c1ccc(Oc2nc(Oc3ccccc3)nc(N3CCOCC3)n2)cc1
inactive: growth inhibition [1] -3.76% | growth inhibition [2] -9.93% | viability increase [3] -2.99% | viability [4] 83.7% | viability [5] 74.1% | inhibition [6] 0.355% | RAM network inhibition [7] 8.11%

CC1CC(NC(=O)CCn2c(=O)oc3ccccc32)CC(C)(C)C1 (configuration not stated)
inactive: growth inhibition [1] 1.98% | growth inhibition [2] -2.1% | viability increase [3] -1.55% | viability [4] 97.1% | viability [5] 102% | inhibition [6] 1.02% | RAM network inhibition [7] 4.18%

Cc1oc(-c2cccs2)nc1CS(=O)CC(=O)NC1CCCCCC1 (configuration not stated)
active: growth inhibition [2] 51.7%
inactive: growth inhibition [1] 11.3% | viability increase [3] -2.99% | viability [4] 75.4% | viability [5] 84.5% | inhibition [6] -0.045% | RAM network inhibition [7] -1.22%

CCC(C)NC(=O)C(Cc1ccccc1)n1cccc1 (configuration not stated)
inactive: growth inhibition [1] -9.66% | growth inhibition [2] -6.93% | viability increase [3] 0.42% | viability [4] 101% | viability [5] 88.4% | inhibition [6] -0.195% | RAM network inhibition [7] 3%

Cc1ccc(S(=O)(=O)N2CCC(C(=O)N[C@@H](C)C(=O)NC3CCCCC3)CC2)cc1
inactive: growth inhibition [1] -10.2% | growth inhibition [2] -17.1% | viability increase [3] 3.71% | viability [4] 97.7% | viability [5] 99.8% | inhibition [6] 2.49% | RAM network inhibition [7] 4.41%

O=C1c2ccccc2C(Nc2ccc(S(=O)(=O)N3CCCCC3)cc2)N1c1ccccn1 (configuration not stated)
inactive: growth inhibition [1] -3.39% | growth inhibition [2] -7.4% | viability increase [3] -4.22% | viability [4] 67.8% | viability [5] 65.4% | inhibition [6] 2.17% | RAM network inhibition [7] 3.68%

COc1ccc(C(=O)c2coc3ccc(O)c(CN(C)C)c23)cc1
inactive: growth inhibition [1] -15% | growth inhibition [2] -11.6% | viability increase [3] -2.46% | viability [4] 84.4% | viability [5] 76.1% | inhibition [6] 0.74% | RAM network inhibition [7] -1.93%

O=C(CC1c2ccccc2Oc2ccccc21)N1CCN(c2ccccn2)CC1
inactive: growth inhibition [1] -16.3% | growth inhibition [2] -10.3% | viability increase [3] -3.24% | viability [4] 71.6% | viability [5] 70.5% | inhibition [6] 1.08% | RAM network inhibition [7] 4.78%

O=C(NCCNC(=O)c1ccc(Br)o1)c1ccc(Br)o1
inactive: growth inhibition [1] -7.92% | growth inhibition [2] 4.26% | viability increase [3] 1.39% | viability [4] 99.1% | viability [5] 105% | inhibition [6] 0.39% | RAM network inhibition [7] 0.1%

Cc1ccc2sc(NC(=O)CN3C(=O)CCC3=O)nc2c1C
inactive: growth inhibition [1] -10.4% | growth inhibition [2] -12.7% | viability increase [3] 2.23% | viability [4] 114% | viability [5] 109% | inhibition [6] 0.805% | RAM network inhibition [7] 2.15%

COc1ccc(NC(=O)CN2CC(c3ccccc3)CC2=O)cc1OC (configuration not stated)
inactive: growth inhibition [1] -17.9% | growth inhibition [2] -15.6% | viability increase [3] -1.08% | viability [4] 104% | viability [5] 95.1% | inhibition [6] 0.27% | RAM network inhibition [7] 2.86%

CCOC(=O)N1CCN(C(=O)Cn2ncc3ccccc32)CC1
inactive: growth inhibition [1] -14.3% | growth inhibition [2] -4.71% | viability increase [3] -1.62% | viability [4] 105% | viability [5] 89.4% | inhibition [6] 3.38% | RAM network inhibition [7] 2.51%

CCOCCn1c(CN2CCC(C)CC2)nc2c1c(=O)n(C)c(=O)n2C
inactive: growth inhibition [1] 7.15% | growth inhibition [2] -2.44% | viability increase [3] -1.22% | viability [4] 91.8% | viability [5] 91.5% | inhibition [6] 0.02% | RAM network inhibition [7] -0.56%

CC1(C)CC(=O)N(CC(=O)N2CCN(c3ncccn3)CC2)c2ccccc2S1(=O)=O
inactive: growth inhibition [1] -6.82% | growth inhibition [2] -9.5% | viability increase [3] 0.27% | viability [4] 102% | viability [5] 91.8% | inhibition [6] 0.48% | RAM network inhibition [7] -0.32%

COc1ccc(NC(=O)CSc2nnc(Cn3c(=O)sc4ccccc43)n2C)cc1
inactive: growth inhibition [1] -3.85% | growth inhibition [2] 7.49% | viability increase [3] -4.99% | viability [4] 111% | viability [5] 98.4% | inhibition [6] 2.43% | RAM network inhibition [7] 1.51%

CC(=O)Nc1ccc(S(=O)(=O)N2CCN(c3ccc(C)c(Cl)c3)CC2)cc1
inactive: growth inhibition [1] -14.6% | growth inhibition [2] 6.34% | viability increase [3] 0.47% | viability [4] 98.3% | viability [5] 85.4% | inhibition [6] 1.71% | RAM network inhibition [7] 1.14%

Cn1cc(S(=O)(=O)CC(=O)Nc2ccc3c(c2)OCO3)c2ccccc21
inactive: growth inhibition [1] -1.92% | growth inhibition [2] 4.48% | viability increase [3] -2.54% | viability [4] 95.9% | viability [5] 92.1% | inhibition [6] 0.5% | RAM network inhibition [7] 5.14%

COc1ccc2ccccc2c1C1CC(=O)N2CN(Cc3ccco3)CSC2=C1C#N (configuration not stated)
inactive: growth inhibition [1] 1.42% | growth inhibition [2] 16.4% | viability increase [3] -5.39% | viability [4] 82.5% | viability [5] 80.9% | inhibition [6] 3.5% | RAM network inhibition [7] 3.82%

CC1CCCC(NC(=O)c2ccc3c(c2)N(Cc2ccccc2)C(=O)CS3=O)C1C (configuration not stated)
inactive: growth inhibition [1] 0.145% | growth inhibition [2] 4.42% | viability increase [3] -3.1% | viability [4] 70.8% | viability [5] 62.5% | inhibition [6] 0.69% | RAM network inhibition [7] 5.92%

C=CCc1c(C)nc(SCc2nc3ccccc3c(=O)[nH]2)[nH]c1=O
inactive: growth inhibition [1] 3.73% | growth inhibition [2] 15.9% | viability increase [3] 0.9% | viability [4] 94.2% | viability [5] 96.7% | inhibition [6] 0.91% | RAM network inhibition [7] 1.65%

C=CCn1cc(C(=O)NCc2cccnc2)c(=O)c2cc(S(=O)(=O)N(CC)CC)ccc21
inactive: growth inhibition [1] -7.53% | growth inhibition [2] -8.9% | viability increase [3] -3.95% | viability [4] 103% | viability [5] 97% | inhibition [6] 1.33% | RAM network inhibition [7] 0.51%

Cc1nn(Cc2c(Cl)cccc2Cl)c(C)c1NC(=O)c1cc(C(C)C)on1
inactive: growth inhibition [1] -10.6% | growth inhibition [2] 0.6% | viability increase [3] -1.33% | viability [4] 74.2% | viability [5] 62.9% | inhibition [6] 2.81% | RAM network inhibition [7] 2.56%

CCCCNc1ncnc2c1cnn2-c1ccc(C)cc1C
inactive: growth inhibition [1] 6.55% | growth inhibition [2] 9.48% | viability increase [3] -3.72% | viability [4] 92.8% | viability [5] 89.2% | inhibition [6] -0.12% | RAM network inhibition [7] 0.27%

Cc1cc(NC(=O)CSCCc2ccncc2)no1
inactive: growth inhibition [1] -9.54% | growth inhibition [2] -5.15% | viability increase [3] -0.06% | viability [4] 99.7% | viability [5] 105% | inhibition [6] 0.675% | RAM network inhibition [7] 1.27%

Cc1nn(C)c(C)c1S(=O)(=O)N(CC(=O)NCc1ccco1)c1ccc(C(C)C)cc1
inactive: growth inhibition [1] -10.3% | growth inhibition [2] -2.95% | viability increase [3] -5.76% | viability [4] 96.8% | viability [5] 97.3% | inhibition [6] -0.17% | RAM network inhibition [7] 7.88%

CCCOC(=O)C1=C(C)NC2=C(C(=O)C(C(=O)OC)C(C)C2)C1c1ccc(N(CC)CC)cc1 (configuration not stated)
inactive: growth inhibition [1] -10.6% | growth inhibition [2] -19.6% | viability increase [3] -3.23% | viability [4] 65.7% | viability [5] 56.8% | inhibition [6] 1.56% | RAM network inhibition [7] 1.46%

COc1ccc(S(=O)(=O)NCc2ccccc2Cl)cc1OC
inactive: growth inhibition [1] -5.85% | growth inhibition [2] 2.66% | viability increase [3] -1.42% | viability [4] 102% | viability [5] 96.1% | inhibition [6] 1.98% | RAM network inhibition [7] 2.86%
